Assay results taken from ChEMBL document CHEMBL3526046, “The role of aldehyde oxidase and xanthine oxidase in the biotransformation of a novel negative allosteric modulator of metabotropic glutamate receptor subtype 5” (Drug Metab Dispos, 2012).

What was measured:
[1] = Drug metabolism in cynomolgus monkey hepatic S9 fraction assessed as 3-(2,4-dioxo-1,2,3,4-tetrahydropyrimidin-5-yloxy)-5-fluoro-N-(thiazol-2-yl)benzamide at 1 uM by LC-MS/MS analysis; type: ADME, Macaca fascicularis, Liver; details: s9, 1 µM
[2] = Intrinsic clearance in human cryopreserved hepatocytes at 1 uM; type: ADME, cell-based, Hepatocyte
Outline: (§1)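 Hepatocyte depletion assay at 2 × 10^6 cells/ml, 37°C, ambient oxygen. Aliquots taken at 0, 15, 30, 60 and 120 min, quenched in ice-cold MeCN containing internal standard, analysed by LC-MS/MS in triplicate. Intrinsic clearance estimated by the substrate depletion method.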

[3] = Drug metabolism in Sprague-Dawley rat cryopreserved hepatocytes assessed as hydroxylated thiazole metabolite formation at 25 uM by LC-MS/MS analysis in presence of 1-ABT pan-450 inactivator; type: ADME, cell-based, Hepatocyte
Outline: (§2)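 Pooled cryopreserved hepatocytes (2 × 10^6 cells/ml) in Krebs-Henseleit buffer, 25 µM substrate, 37°C for 4 h. Rat donors were 14 males, cynomolgus 4 males, human 20 mixed gender. Cells precipitated with 2 volumes MeCN, centrifuged at 4°C; supernatant dried under nitrogen, reconstituted in 15% aqueous MeCN for LC-MS.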

[4] = Volume of distribution at steady state in Sprague-Dawley rat at 1 mg/kg, iv administered as single dose; type: ADME, organism-based; design: dose 1 mg/kg, route intravenous; details: in vivo, read-out: Vdss
Outline: (§3)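 Cannulated male Sprague-Dawley rats dosed at 1 mg/kg through a jugular catheter in 10% ethanol/70% PEG400/20% saline. Carotid blood drawn at 0.033 to 24 h into chilled EDTA tubes; plasma stored at -80°C. Parameters derived by noncompartmental analysis.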

Plasma [5] = assay: Retention time in Sprague-Dawley rat plasma treated with 56.6 mg/kg, ip VU0409106 single dose; type: ADME, organism-based; design: dose 56.6 mg/kg, route intraperitoneal; details: in vivo
Outline: (§4)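 Male Sprague-Dawley rats given a single intraperitoneal dose of 56.6 mg/kg. Plasma extracted with 2 volumes acetonitrile and centrifuged; metabolites profiled by LC-MS/MS.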

[6] = Effective half life in Sprague-Dawley rat at 1 mg/kg, iv administered as single dose; type: ADME, organism-based; design: dose 1 mg/kg, route intravenous; details: in vivo; outline: as §3
[7] = Drug metabolism in Sprague-Dawley rat hepatic S9 fraction assessed as 3-fluoro-N-(4-methylthiazol-2-yl)-5-(6-oxo-1,6-dihydropyrimidin-5-yloxy)benzamide at 25 uM by LC-MS/MS analysis; type: ADME, Liver; details: s9, 25 µM
[8] = Intrinsic clearance in Sprague-Dawley rat hepatic cytosol at 1 uM; type: ADME, tissue-based, Liver
Outline: (§5)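 Substrate depletion at 1 µM in 0.1 M potassium phosphate pH 7.4, S9 2.5 mg/ml or cytosol 1 mg/ml, ± NADPH 1 mM, 37°C. Sampled at 0, 3, 7, 15, 25 and 45 min, quenched in cold MeCN with internal standard, analysed by LC-MS/MS in triplicate. CLint scaled using 120.7 mg S9 or 80.7 mg cytosol protein.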

[9] = Drug metabolism in Sprague-Dawley rat cryopreserved hepatocytes assessed as hydroxylated pyrimidine metabolite formation at 25 uM by LC-MS/MS analysis in presence of 1-ABT pan-450 inactivator; type: ADME, cell-based, Hepatocyte; outline: as §2
[10] = Plasma clearance in Sprague-Dawley rat at 1 mg/kg, iv administered as single dose; type: ADME, organism-based; design: dose 1 mg/kg, route intravenous; outline: as §3
[11] = Inhibition of group 1 mGluR (unknown origin); design: species or system Homo sapiens
[12] = Intrinsic clearance in Sprague-Dawley rat cryopreserved hepatocytes at 1 uM; type: ADME, cell-based, Hepatocyte; outline: as §1
[13] = Intrinsic clearance in cynomolgus monkey hepatic S9 fraction at 1 uM in presence of NADPH; type: ADME, tissue-based, Macaca fascicularis, Liver; outline: as §5
Plasma [14] = assay: Drug metabolism in Sprague-Dawley rat plasma assessed as hydroxylated pyrimidine metabolite formation at 56.6 mg/kg, ip single dose by LC-MS/MS analysis; type: ADME, organism-based; design: dose 56.6 mg/kg, route intraperitoneal; details: in vivo; outline: as §4
[15] = Intrinsic clearance in cynomolgus monkey cryopreserved hepatocytes at 1 uM; type: ADME, cell-based, Macaca fascicularis, Hepatocyte; outline: as §1
[16] = Drug metabolism in human hepatic S9 fraction assessed as 3-(2,4-dioxo-1,2,3,4-tetrahydropyrimidin-5-yloxy)-5-fluoro-N-(thiazol-2-yl)benzamide at 1 uM by LC-MS/MS analysis; type: ADME, Liver; details: s9, 1 µM
[17] = Intrinsic clearance in cynomolgus monkey hepatic S9 fraction at 1 uM; type: ADME, tissue-based, Macaca fascicularis, Liver; outline: as §5
[18] = Intrinsic clearance in Sprague-Dawley rat hepatic S9 fraction at 1 uM; type: ADME, tissue-based, Liver; outline: as §5
[19] = Inhibition of group 2 mGluR (unknown origin); design: species or system Homo sapiens
[20] = Intrinsic clearance in human hepatic S9 fraction at 1 uM in presence of NADPH; type: ADME, tissue-based, Liver; outline: as §5
[21] = Drug metabolism in human cryopreserved hepatocytes assessed as hydroxylated thiazole metabolite formation at 25 uM by LC-MS/MS analysis in presence of 1-ABT pan-450 inactivator; type: ADME, cell-based, Hepatocyte; outline: as §2
[22] = Drug metabolism in cynomolgus monkey hepatic S9 fraction assessed as 3-fluoro-N-(4-methylthiazol-2-yl)-5-(6-oxo-1,6-dihydropyrimidin-5-yloxy)benzamide at 1 uM by LC-MS/MS analysis; type: ADME, Macaca fascicularis, Liver; details: s9, 1 µM
[23] = Drug metabolism in human hepatic S9 fraction assessed as 3-fluoro-N-(4-methylthiazol-2-yl)-5-(6-oxo-1,6-dihydropyrimidin-5-yloxy)benzamide at 1 uM by LC-MS/MS analysis; type: ADME, Liver; details: s9, 1 µM
[24] = Plasma clearance in cynomolgus monkey at 1 mg/kg, iv administered as single dose; type: ADME, organism-based, Macaca fascicularis; design: dose 1 mg/kg, route intravenous
Outline: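 Male cynomolgus monkeys (n = 2, about 3 kg) given 1 mg/kg i.v. via the saphenous vein in 10% ethanol/60% PEG400/30% isotonic saline. Femoral blood sampled from 0.033 to 24 h into chilled EDTA tubes; plasma kept at -80°C.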

[25] = Inhibition of group 3 mGluR (unknown origin); design: species or system Homo sapiens
Plasma [26] = assay: Drug metabolism in Sprague-Dawley rat plasma assessed as hydroxylated thiazole metabolite formation at 56.6 mg/kg, ip single dose by LC-MS/MS analysis; type: ADME, organism-based; design: dose 56.6 mg/kg, route intraperitoneal; details: in vivo; outline: as §4
[27] = Drug metabolism in Sprague-Dawley rat hepatic S9 fraction assessed as 3-(2,4-dioxo-1,2,3,4-tetrahydropyrimidin-5-yloxy)-5-fluoro-N-(thiazol-2-yl)benzamide at 25 uM by LC-MS/MS analysis; type: ADME, Liver; details: s9, 25 µM
[28] = Intrinsic clearance in Sprague-Dawley rat hepatic S9 fraction at 1 uM in presence of NADPH; type: ADME, tissue-based, Liver; outline: as §5
[29] = Drug metabolism in human cryopreserved hepatocytes assessed as 3-(2,4-dioxo-1,2,3,4-tetrahydropyrimidin-5-yloxy)-5-fluoro-N-(thiazol-2-yl)benzamide at 25 uM by LC-MS/MS analysis; type: ADME, cell-based, Hepatocyte; outline: as §2
[30] = Drug metabolism in human cryopreserved hepatocytes assessed as hydroxylated pyrimidine metabolite formation at 25 uM by LC-MS/MS analysis in presence of 1-ABT pan-450 inactivator; type: ADME, cell-based, Hepatocyte; outline: as §2
[31] = Intrinsic clearance in human hepatic cytosol at 1 uM; type: ADME, tissue-based, Liver; outline: as §5
[32] = Drug metabolism in human cryopreserved hepatocytes assessed as 3-fluoro-N-(4-methylthiazol-2-yl)-5-(6-oxo-1,6-dihydropyrimidin-5-yloxy)benzamide at 25 uM by LC-MS/MS analysis; type: ADME, cell-based, Hepatocyte; outline: as §2
[33] = Drug level in Sprague-Dawley rat hepatic S9 fraction treated with 25 uM VU0409106 by LC-MS/MS analysis in presence of 100 uM hydralazine aldehyde oxidase inhibitor; type: ADME, tissue-based, Liver
Outline: (§6)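 Hepatic S9 (5 mg/ml) in 0.1 M potassium phosphate pH 7.4 with 3 mM MgCl2 and 25 µM substrate, 37°C, 1 h under ambient oxygen; NADPH (2 mM) added in select runs. Reactions started by adding substrate. Protein precipitated with 2 volumes MeCN and the supernatant dried under nitrogen, reconstituted in 85:15 10 mM ammonium formate (pH 4.1)-MeCN, then analysed by LC-MS.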

Hepatocyte = assay: Drug level in Sprague-Dawley rat cryopreserved hepatocytes treated with 25 uM VU0409106 by LC-UV-MS analysis; type: ADME, cell-based
[34] = Drug level in human hepatic S9 fraction treated with 25 uM VU0409106 by LC-UV-MS analysis; type: ADME, tissue-based, Liver; outline: as §6
[35] = Drug level in Sprague-Dawley rat hepatic S9 fraction treated with 25 uM VU0409106 by LC-UV-MS analysis; type: ADME, tissue-based, Liver; outline: as §6
[36] = Drug level in beagle dog hepatic S9 fraction treated with 25 uM VU0409106 by LC-MS/MS analysis; type: ADME, tissue-based, Canis lupus familiaris, Liver; outline: as §6
[37] = Drug level in human hepatic S9 fraction treated with 25 uM VU0409106 by LC-MS/MS analysis in presence of 100 uM hydralazine aldehyde oxidase inhibitor; type: ADME, tissue-based, Liver; outline: as §6
[38] = Drug level in human hepatic S9 fraction treated with 25 uM VU0409106 by LC-MS/MS analysis in presence of 100 uM raloxifene aldehyde oxidase inhibitor; type: ADME, tissue-based, Liver; outline: as §6
Plasma [39] = assay: Drug level in Sprague-Dawley rat plasma treated with 56.6 mg/kg, ip VU0409106 single dose by LC-MS/MS analysis; type: ADME, organism-based; design: dose 56.6 mg/kg, route intraperitoneal; details: in vivo; outline: as §4
[40] = Drug level in Sprague-Dawley rat hepatic S9 fraction treated with 25 uM VU0409106 by LC-MS/MS analysis in presence of 100 uM allopurinol xanthine oxidase inhibitor; type: ADME, tissue-based, Liver; outline: as §6
[41] = Drug level in cynomolgus monkey hepatic S9 fraction treated with 25 uM VU0409106 by LC-UV-MS analysis; type: ADME, tissue-based, Macaca fascicularis, Liver; outline: as §6

SMILES: Cc1csc(NC(=O)c2cc(F)cc(Oc3cncnc3)c2)n1
- Drug metabolism [1]: metabolite_detected
- CLint at 1 µM [2]: 6.9 mL/min/kg
- Drug metabolism [3]: metabolite_not_detected
- Vd [4]: 0.81 L/kg
- Retention_time (Plasma [5]): 14.5 min
- half-life [6]: < 15 min
- Drug metabolism [7]: metabolite_detected
- CLint at 1 µM [8]: 16 mL/min/kg
- Drug metabolism [9]: metabolite_not_detected
- clearance [10]: 43 mL/min/kg
- IC50 [11]: ≥ 10 µM
- CLint at 1 µM [12]: 96 mL/min/kg
- CLint at 1 µM [13]: 37 mL/min/kg
- Drug metabolism (Plasma [14]): metabolite_detected
- CLint at 1 µM [15]: 194 mL/min/kg
- Drug metabolism [16]: metabolite_detected
- CLint at 1 µM [17]: 34 mL/min/kg
- CLint at 1 µM [18]: 25 mL/min/kg
- IC50 [19]: ≥ 10 µM
- CLint at 1 µM [20]: 15 mL/min/kg
- Drug metabolism [21]: metabolite_not_detected
- Drug metabolism [22]: metabolite_detected
- Drug metabolism [23]: metabolite_detected
- clearance [24]: 24 mL/min/kg
- IC50 [25]: ≥ 10 µM
- Drug metabolism (Plasma [26]): metabolite_detected
- Drug metabolism [27]: metabolite_detected
- CLint at 1 µM [28]: 54 mL/min/kg
- Drug metabolism [29]: metabolite_detected
- Drug metabolism [30]: metabolite_not_detected
- CLint at 1 µM [31]: 3.7 mL/min/kg
- Drug metabolism [32]: metabolite_detected

SMILES: Cc1csc(NC(=O)c2cc(F)cc(Oc3cnc[nH]c3=O)c2)n1
- Drug metabolism [33]: metabolite_not_detected
- Drug metabolism (Hepatocyte): metabolite_detected
- Drug metabolism [34]: metabolite_detected
- Drug metabolism [35]: metabolite_detected
- Retention_time (Plasma [5]): 12.55 min
- Drug metabolism [36]: metabolite_not_detected
- Drug metabolism [37]: metabolite_not_detected
- Drug metabolism [38]: metabolite_not_detected
- Drug metabolism (Plasma [39]): metabolite_detected
- Drug metabolism [40]: metabolite_detected
- Drug metabolism [41]: metabolite_detected
